# Source: PubChem
# The entries come from a sample that favours hits as a whole.
# Insulin prom act – TRM-6 insulin promoter activation. activation, % at 2 µM. TRM-6 cells, insulin promoter eGFP reporter, imaging; plate-scaled: unstimulated 0, stimulated control 100. AID 1296. hit rate 0.81% among 130,000;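 active = activation at 2 µM above a set limit, confirmed on inspection of the cell images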;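 also: share of cells whose green reporter signal exceeds an intensity cutoff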
#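 Test system: human fetal islet-derived TRM-6 cells with tamoxifen-inducible insulin promoter–eGFP reporter. Compound dosing: 2 µM final, single concentration. Incubation: tamoxifen pre-incubation 15 h overnight, then compound exposure 48 h at 37 °C. Signal: fixed-cell fluorescence microscopy, eGFP plus Hoechst.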
# Active calls of the source: *.
SMILES,Insulin prom act
CCOC(=O)COc1ccc(S(=O)(=O)N2CCc3ccccc3C2)cc1,-8
CSc1nsc(/C=C/Nc2ccc(C)c(C)c2)c1C#N,669*
CN(Cc1nc(-c2ccncc2)no1)S(=O)(=O)c1ccccc1,24
CN(C)S(=O)(=O)c1ccc(C(=O)Nc2nc(-c3cc4ccccc4o3)cs2)cc1,8
CN(CC(=O)Nc1ccccc1C(=O)N1CCCC1)S(=O)(=O)c1ccc(Cl)cc1,0
Cc1cccn2c(=O)c(C=NCCO)c(NCc3ccco3)nc12,9
Cc1cc2sc(C(=O)O)c(C)c2s1,339
CCSc1n[nH]c(=S)s1,7
CC(C)CC(NC(=O)c1ccccc1NC(=O)c1ccccc1)C(=O)O (stereo not drawn),-6
COc1ccc(C(=O)NCCn2ccc3ccccc32)c(OC)c1,-3
Cc1ccc(S(=O)(=O)NCCNC(=O)C2CCCNC2=O)cc1 (stereo not drawn),-8
Cc1ccc(C(C(=O)NC2CCCC2)N(Cc2ccco2)C(=O)CCC(=O)Nc2cc(C)on2)cc1 (stereo not drawn),810*
CC(/C=C/c1ccccc1)=N\NC(=O)CNC(=O)c1ccccc1Cl,-9
CCCC(=O)Nc1ccc(Cl)c(NC(=O)C(C)(C)C)c1,790*
O=C(c1ccccc1CCc1ccccc1)N1CCN(c2ccccn2)CC1,386
CC(=O)Nc1sc(/C(C#N)=C/c2ccc(Cl)c(Cl)c2)nc1-c1ccc(C)cc1,223*
COc1ccc(N(C(=O)c2ccco2)S(=O)(=O)c2cc(OC)ccc2OC)cc1,0
C=C(C)CN1CCN(c2ccc(N3C(=O)CCCC3=O)cc2[N+](=O)[O-])CC1,8
Cc1cc(NC(=O)CCC(=O)N(c2ccccc2)C(C(=O)NC2CCCCC2)c2cccs2)no1 (stereo not drawn),323
CC1(NC(=S)N(CCO)CCO)CCS(=O)(=O)C1 (stereo not drawn),-4
Cc1ccc(/C=C(\C#N)c2nc3ccccc3[nH]2)s1,-96
COc1ccccc1N1C(=O)C(Cl)=C(Nc2ccccc2O)C1=O,379*
COc1ccc(-c2c(C)nn(-c3ccccc3)c2N)cc1,0
Cc1ccnn2cc3c(=O)n(C)c(=O)n(C)c3c12,-7
O=C1N2CCSC2=NC1(Nc1nccs1)C(F)(F)F (stereo not drawn),5
SMILES,Insulin prom act
CCn1c(NC)cc(=O)n(C)c1=O,3
Cc1ccc(-c2cccc(NC(=O)C3C(C(=O)O)[C@@H]4C=C[C@H]3C4)c2)o1 (stereo partly drawn),154*
CCC(=O)Nc1nc(C)nc(C)c1C(C)=O,6
CCOC(=O)c1ccccc1NC(=O)CN(c1ccc(OCC)cc1)S(C)(=O)=O,387*
CC(C)CNC(=O)c1cccc(NC(=O)C2CCCO2)c1 (stereo not drawn),438*
CC1CCC(NC(=O)c2cnccn2)CC1 (stereo not drawn),-7
O=C(CCCOc1ccc(Cl)cc1)Nc1cccc(C(=O)O)c1,6
Nc1nncn1C(=O)c1c(Cl)cccc1Cl,444*
CN(CCc1ccccn1)c1ncnc2[nH]ncc12,-75
COC(=O)c1cn(NC(=O)c2cccc(F)c2)c(=O)c2ccccc12,-6
COc1ccc(C(=O)c2oc3ccccc3c2N)cc1,306
O=C(c1ccc([N+](=O)[O-])cc1)N1CCSC1c1cccc(Cl)c1 (stereo not drawn),8
O=C(c1ccco1)N1CCN(C(=O)c2cc(-c3ccccn3)nc3ccc(Cl)cc23)CC1,6
Cc1cc(C)c(S(=O)(=O)N2CCOC2CNC(=O)C(=O)NCCc2c[nH]c3ccccc23)c(C)c1 (stereo not drawn),310*
CC(NC(=O)C(=O)NCCC1=CCCCC1)c1ccccc1 (stereo not drawn),3
Cc1c(Cl)cccc1NCC(=O)NN=C1CCCC1,337*
CC(=O)c1cc2c(C)c(C(=O)c3ccccc3)oc2cc1O,0
COc1ccc(S(=O)(=O)N(C)CC(=O)NCc2cccnc2)cc1C,-5
COC(=O)c1ccc(NS(=O)(=O)c2ccc(SC)cc2)cc1,730*
CC(C)Cn1c(N)c(C(=O)CSc2nnnn2C)c(=O)n(C)c1=O,-9
Cc1cccc(Nc2ccccc2C(=O)O)c1C,5
Cn1nc(C(=O)OCCN2C(=O)c3ccccc3C2=O)c2ccccc2c1=O,3
O=C(CSc1nn(-c2ccccc2)c(=S)s1)Nc1ncccn1,377*
COc1cccc(C2CC(c3cccc(Br)c3)n3nc(N)nc3N2)c1 (stereo not drawn),38
CCOC(=O)c1c(-c2ccc(Cl)cc2)c(C#N)c(=O)n(N)c1N,9
SMILES,Insulin prom act
Cc1c(OCc2ccc([N+](=O)[O-])cc2)ccc2c3c(c(=O)oc12)CCC3,194
COC(=O)c1c(NC(=O)c2nn(C)cc2Cl)sc2c1CCCC2,3
COc1ccc(NCc2nnc(SCC(=O)Nc3cc(C(F)(F)F)ccc3Cl)o2)cc1,-7
O=C(c1ccccc1)c1nc2c(n1O)CCCCC2,106
Cc1ncc([N+](=O)[O-])n1CC(=O)NCc1ccccc1,-7
C/C(=N/NC(=O)c1ccoc1C)c1ccc(NC(=O)c2ccncc2)cc1,0
